# Experiments:
# Rattus norvegicus [1] = organism: Rattus norvegicus; assay: Effect of fluoxetine on the elevation of serum corticosterone, Fluoxetine pretreament; assay type: functional, organism-based
# Summary of the method: (§1)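 Rats got fluoxetine HCl (10 mg/kg, ip) or no pretreatment. 16 h later, drug (0.3 mg/kg, sc, dilute HCl) or p-chloroamphetamine HCl (2.5 mg/kg, ip) was given, with decapitation 1 h after. Serum corticosterone was measured spectrofluorometrically. Results are mean ± SE, five male Wistar rats/group, P < 0.05.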
# Rattus norvegicus [2] = assay: Effect of Metergoline on the elevation of serum corticosterone, after sc administration (0.03 mg/kg) Metergoline pretreament; assay type: functional, organism-based
# Summary of the method: (§2)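 Male Wistar rats (~150 g) received metergoline (3 mg/kg, ip) or no pretreatment. Drug was given sc in dilute HCl 1 h later, and rats were decapitated 1 h after that. Serum corticosterone was determined spectrofluorometrically. Results are mean ± SE, five rats/group, P < 0.05 versus the corresponding control.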
# Rattus norvegicus [3] = assay: Effect on serum corticosterone in serum of rats after sc administration (0 mg/kg dose) (experiment 1); assay type: functional, organism-based
# Summary of the method: (§3)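 Male Wistar rats (~150 g) housed at 24 °C with lights 7 a.m.–7 p.m. Compound in dilute HCl given sc 1 h before decapitation. Serum corticosterone measured spectrofluorometrically, μg/100 mL. Five rats per group, mean ± SE. Significance set at P < 0.05 versus the vehicle control.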
# Rattus norvegicus [4] = assay: Effect on 5-hydroxyindoleacetic acid in rat whole brain, after sc administration (1 mg/kg dose) (experiment 1); assay type: functional, organism-based
# Summary of the method: (§4)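 Drug was given sc in dilute HCl to male Wistar rats (~150 g), with decapitation 1 h later. Whole brains were frozen on dry ice and held at −15 °C. […] Results are mean ± SE, five rats/group, P < 0.05 versus vehicle control.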
# Rattus norvegicus [5] = assay: Effect on serotonin in rat whole brain, after sc administration (0.03 mg/kg dose) (experiment 1); assay type: functional, organism-based; summary of the method: as §4
# Rattus norvegicus [6] = assay: Effect on serum corticosterone in serum of rats after sc administration (0.1 mg/kg dose) (experiment 1); assay type: functional, organism-based; summary of the method: as §3
# Rattus norvegicus [7] = assay: Effect of Metergoline on the elevation of serum corticosterone, after sc administration (0.3 mg/kg) No pretreatment; assay type: functional, organism-based; summary of the method: as §2
# Rattus norvegicus [8] = assay: Decreased accumulation of 5-hydroxytryptophan after decarboxylase inhibition in the hypothalamus of rat at a dose 0.3 mg/Kg, sc; assay type: functional, organism-based
# Summary of the method: (§5)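 Male Wistar rats (~150 g) got drug sc in dilute HCl. NSD 1015 (100 mg/kg, ip) was given 30 min after drug and 30 min before decapitation. Hypothalamic 5-HTP was measured by LC with electrochemical detection. Results are mean ± SE, five rats per treated group and six controls; significance at P < 0.01.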
# Rattus norvegicus [9] = assay: Effect on serotonin in rat whole brain, after sc administration (0 mg/kg dose) (experiment 1); assay type: functional, organism-based; summary of the method: as §4
# Rattus norvegicus [10] = assay: Effect on serotonin in rat whole brain, after sc administration (0.03 mg/kg dose) (experiment 2); assay type: functional, organism-based
# Rattus norvegicus [11] = assay: Decreased accumulation of 5-hydroxytryptophan after decarboxylase inhibition in the hypothalamus of rat at a dose 0.1mg/Kg, sc; assay type: functional, organism-based; summary of the method: as §5
# Rattus norvegicus [12] = assay: Effect on 5-hydroxyindoleacetic acid in rat whole brain, after sc administration (0 mg/kg dose) (experiment 2); assay type: functional, organism-based; summary of the method: as §4
# Rattus norvegicus [13] = assay: Effect on 5-hydroxyindoleacetic acid in rat whole brain, after sc administration (0.3 mg/kg dose) (experiment 1); assay type: functional, organism-based; summary of the method: as §4
# Rattus norvegicus [14] = assay: Minimum effective dose required to suppressing (MED) 5HIAA concentration in rat when administered sc; assay type: functional; details: read-out: MED
# Summary of the method: (§6)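 Male Wistar rats (~150 g). Compound in dilute HCl given sc at graded doses 1 h before decapitation. Whole-brain 5-HIAA measured by LC with electrochemical detection; serum corticosterone measured spectrofluorometrically. Minimum effective dose is the lowest dose giving a significant difference from control (P < 0.05).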
# Rattus norvegicus [15] = assay: Effect on serum corticosterone in serum of rats after sc administration (0.03 mg/kg dose) (experiment 1); assay type: functional, organism-based; summary of the method: as §3
# Rattus norvegicus [16] = assay: Effect on homovanillic acid concentration in rat striatum, after 0.3 mg/kg sc administration; assay type: functional; details: route subcutaneous
# Summary of the method: (§7)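 Male Wistar rats (~150 g) were given drug or apomorphine HCl sc and decapitated 1 h later. Striatal DOPAC and HVA were quantified by LC with electrochemical detection. Results are mean ± SE, five rats/group, P < 0.05.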
# Rattus norvegicus [17] = assay: Effect of Metergoline on the elevation of serum corticosterone, after sc administration (0.3 mg/kg) Metergoline pretreament; assay type: functional, organism-based; summary of the method: as §2
# Rattus norvegicus [18] = assay: Effect on 5-hydroxyindoleacetic acid in rat whole brain, after sc administration (0.03 mg/kg dose) (experiment 1); assay type: functional, organism-based; summary of the method: as §4
# Rattus norvegicus [19] = organism: Rattus norvegicus; assay: Effect of […] on the elevation of serum corticosterone at a dose 100 ug/mL PCPA pretreated; assay type: functional, organism-based
# Summary of the method: as §1, with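 “p-chlorophenylalanine (300” for “fluoxetine HCl (10”, “24” for “16”, “and rats were killed” for “with decapitation”, “rats/group.” for “rats/group, P < 0.05.”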
# Rattus norvegicus [20] = assay: Effect of Metergoline on the elevation of serum corticosterone, after sc administration (1.0 mg/kg) Metergoline pretreament; assay type: functional, organism-based; summary of the method: as §2
# Rattus norvegicus [21] = assay: Minimum effective dose required to increase (MED) corticosterone in rat serum, sc; assay type: functional; details: read-out: MED; summary of the method: as §6
# Rattus norvegicus [22] = assay: Effect on serotonin in rat whole brain, after sc administration (0 mg/kg dose) (experiment 2); assay type: functional, organism-based; summary of the method: as §4
# Rattus norvegicus [23] = assay: Effect on concentration of serotonin in rat brain striatum after 0.3 mg/kg sc administration; assay type: functional, organism-based; parameters: dose 0.3 mg/kg
# Summary of the method: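 Male Wistar rats (~150 g) were injected sc with drug in dilute HCl and decapitated 1 h later. Hypothalamus and striatum were dissected and frozen on dry ice. […] Results are mean ± SE, five rats/group, P < 0.05.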
# Rattus norvegicus [24] = assay: Effect on serum corticosterone in serum of rats after sc administration (1 mg/kg dose) (experiment 1); assay type: functional, organism-based; summary of the method: as §3
# Rattus norvegicus [25] = assay: Effect of Metergoline on the elevation of serum corticosterone, after sc administration (0 mg/kg) No pretreatment; assay type: functional, organism-based; summary of the method: as §2
# Rattus norvegicus [26] = assay: Effect on serotonin in rat whole brain, after sc administration (0.3 mg/kg dose) (experiment 1); assay type: functional, organism-based
# Rattus norvegicus [27] = assay: Effect of Metergoline on the elevation of serum corticosterone, after sc administration (0.1 mg/kg) Metergoline pretreament; assay type: functional, organism-based; summary of the method: as §2
# Rattus norvegicus [28] = assay: Effect on homovanillic acid concentration in rat striatum, after 0.03 mg/kg sc administration; assay type: functional; details: route subcutaneous; summary of the method: as §7
# Rattus norvegicus [29] = assay: Effect on serotonin in rat whole brain, after sc administration (0.1 mg/kg dose) (experiment 1); assay type: functional, organism-based
# Rattus norvegicus [30] = assay: Effect of Metergoline on the elevation of serum corticosterone, after sc administration (0 mg/kg) Metergoline pretreament; assay type: functional, organism-based; summary of the method: as §2
# Rattus norvegicus [31] = assay: Effect on 5-hydroxyindoleacetic acid in rat whole brain, after sc administration (0 mg/kg dose) (experiment 1); assay type: functional, organism-based; summary of the method: as §4
# Rattus norvegicus [32] = assay: Effect of Metergoline on the elevation of serum corticosterone, after sc administration (1.0 mg/kg) No pretreatment; assay type: functional, organism-based; summary of the method: as §2
structure (smiles),measurement,setting,value
C[C@@H]1C=C2c3cccc4c3[C@@H](CN4)C[C@H]2N(C)C1,Serum corticosterone,Rattus norvegicus [1],< 61.2 µg/mL
same,Serum corticosterone,Rattus norvegicus [2],22.1 µg/mL
same,Concentration,Rattus norvegicus [3],4.3 nM/g
same,Concentration,Rattus norvegicus [4],1.47 nM/g
same,Concentration,Rattus norvegicus [5],2.8 nM/g
same,Concentration,Rattus norvegicus [6],33.8 nM/g
same,Serum corticosterone,Rattus norvegicus [7],46.6 µg/mL
same,Concentration,Rattus norvegicus [8],0.71 nM/g
same,Concentration,Rattus norvegicus [9],2.32 nM/g
same,Concentration,Rattus norvegicus [10],2.77 nM/g
same,Concentration,Rattus norvegicus [11],0.73 nM/g
same,Concentration,Rattus norvegicus [12],2.2 nM/g
same,Concentration,Rattus norvegicus [13],1.45 nM/g
same,minimal effective dose,Rattus norvegicus [14],0.03 mg/kg
same,Concentration,Rattus norvegicus [15],6.5 nM/g
same,Homovanillic acid concentration,Rattus norvegicus [16],3.27 nM/g
same,Serum corticosterone,Rattus norvegicus [17],50.2 µg/mL
same,Concentration,Rattus norvegicus [18],1.52 nM/g
same,Serum corticosterone,Rattus norvegicus [19],42 µg/mL
same,Serum corticosterone,Rattus norvegicus [20],61.2 µg/mL
same,minimal effective dose,Rattus norvegicus [21],0.1 mg/kg
same,Concentration,Rattus norvegicus [22],2.66 nM/g
same,Concentration,Rattus norvegicus [23],1.94 mg/kg
same,Concentration,Rattus norvegicus [24],70.8 nM/g
same,Serum corticosterone,Rattus norvegicus [25],4.3 µg/mL
same,Concentration,Rattus norvegicus [26],2.95 nM/g
same,Serum corticosterone,Rattus norvegicus [27],46.8 µg/mL
same,Homovanillic acid concentration,Rattus norvegicus [28],2.89 nM/g
same,Concentration,Rattus norvegicus [29],2.59 nM/g
same,Serum corticosterone,Rattus norvegicus [30],6.2 µg/mL
same,Concentration,Rattus norvegicus [31],1.89 nM/g
same,Serum corticosterone,Rattus norvegicus [32],70.8 µg/mL

# — ChEMBL document CHEMBL1124171, “Ergolines as selective 5-HT1 agonists” (J Med Chem, 1988)
